Among the data in ChEMBL document CHEMBL1135489, “Structurally simple trichostatin A-like straight chain hydroxamates as potent histone deacetylase inhibitors” (J Med Chem, 2002) are IC50 values, retold here.

The target of one test is Histone deacetylase 1 (Homo sapiens, UniProt Q13547). The test is described as follows: Inhibition against partially purified human histone deacetylase 1 (HDAC-1).
For the next test, the system named is A549. The test is described as follows: Inhibitory concentration required to reduce A549 tumor cell growth by 50% in MTT assay. In kind it is functional, cell-based. The settings on record: Homo sapiens. The essentials: (§1)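 Compound dilution series added to plated cells, 72 h at 37 °C, 5% CO2. MTT then added at 0.5 mg/mL final for 4 h. Solubilization buffer (50% DMF, 20% SDS, pH 4.7) added, incubated overnight, read at 570 with 630 reference. OD converted to cell number from each line's standard growth curve.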

The next test deals with DU-145. The test is described as follows: Inhibitory concentration required to reduce DU145 tumor cell growth by 50% in MTT assay. In kind it is functional, cell-based. The settings on record: Homo sapiens. The method in brief: as §1
Another test deals with NCI-H446. The test is described as follows: Inhibitory concentration required to reduce H446 tumor cell growth by 50% in MTT assay. It counts as functional, cell-based. The settings on record: Homo sapiens. The method in brief:
as §1

Another test deals with HCT-116. The test is described as follows: Inhibitory concentration required to reduce HCT 116 tumor cell growth by 50% in MTT assay. In kind it is functional, cell-based. The settings on record: Homo sapiens. The essentials: as §1
A further test relates to HMEC. The test is described as follows: Inhibitory concentration required to reduce normal human epithelial cell line (HMEC), growth by 50% in MTT assay. It counts as functional, cell-based. The essentials:
as §1

A further test deals with MCF7. The test is described as follows: Inhibitory concentration required to reduce MCF-7 tumor cell growth by 50% in MTT assay. In kind it is functional, cell-based. The settings on record: Homo sapiens. The essentials:
as §1

For the next test, the system named is MDA-MB-231. The experiment in a line: Inhibitory concentration required to reduce MDAmb 231 tumor cell growth by 50% in MTT assay. In kind it is functional, cell-based. The settings on record: Homo sapiens. The method in brief: as §1
A further test concerns SW48. The test is described as follows: Inhibitory concentration required to reduce SW48 tumor cell growth by 50% in MTT assay. In kind it is functional, cell-based. The settings on record: Homo sapiens. The essentials:
as §1

Another test relates to T-24. The experiment in a line: Inhibitory concentration required to reduce T24 tumor cell growth by 50% in MTT assay. In kind it is functional, cell-based. The settings on record: Homo sapiens. The essentials: as §1

pIC50: −log10 of the molar value. Bounds are passed on as bounds.

Histone deacetylase 1, sequence (Q13547 whole entry): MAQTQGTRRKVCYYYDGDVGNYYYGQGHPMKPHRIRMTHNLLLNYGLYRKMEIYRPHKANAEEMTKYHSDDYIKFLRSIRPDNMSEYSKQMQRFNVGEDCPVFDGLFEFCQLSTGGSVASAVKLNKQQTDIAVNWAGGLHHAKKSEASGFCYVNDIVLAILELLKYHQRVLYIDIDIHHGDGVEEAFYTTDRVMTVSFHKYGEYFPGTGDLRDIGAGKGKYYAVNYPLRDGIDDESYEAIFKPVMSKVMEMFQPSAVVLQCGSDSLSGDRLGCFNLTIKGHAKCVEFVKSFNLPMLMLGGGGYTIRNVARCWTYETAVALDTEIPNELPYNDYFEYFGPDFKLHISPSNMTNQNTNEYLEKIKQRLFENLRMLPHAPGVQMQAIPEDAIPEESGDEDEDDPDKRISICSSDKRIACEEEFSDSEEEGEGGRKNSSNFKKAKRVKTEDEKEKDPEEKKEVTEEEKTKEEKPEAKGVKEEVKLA

`O=C(CCCCC/C=C/c1ccc2ccccc2c1)NO` had a pIC50 at Histone deacetylase 1 of 8.22.

Regarding `O=C(CCCCCCC(=O)c1ccc(C(F)(F)F)cc1)NO`, the pIC50 against Histone deacetylase 1 was 7.35.

On Histone deacetylase 1, `O=C(CCCCCCCc1ccc2ccccc2c1)NO` showed a pIC50 of 7.60.

Turning to `O=C(CCCCCCC(=O)c1cccnc1)NO`, the pIC50 against Histone deacetylase 1 was 6.82.

Consider `O=C(CCCCCCC(=O)c1ccc(N2CCN(c3ccccc3)CC2)cc1)NO`, for which the pIC50 in the test on A549 is 5.30; in the test with DU-145, 5.26; with NCI-H446 it was 6.00; in the test with HCT-116, 5.40; in the test on HMEC it was < 4.70; at Histone deacetylase 1, 8.35. For the same molecule, the pIC50 with MCF7 was 5.70; with MDA-MB-231 it was 6.10; with SW48, 5.60; in the test with T-24, 5.15.

As for `CC(/C=C/C(=O)NO)=C\[C@@H](C)C(=O)c1ccc(N(C)C)cc1` [TRICHOSTATIN], the pIC50 in the test on A549 was 6.80; in the test on DU-145, 6.70; in the test with NCI-H446, 7.10; in the test on HCT-116, > 7.30; in the test with HMEC, 5.80; with MCF7 it was 7.00. For the same molecule, the pIC50 with MDA-MB-231 is 7.05; with SW48, 7.00; in the test on T-24, 6.82.
